Test results reported in ChEMBL document CHEMBL2424583, “Structure-activity relationship and in vitro and in vivo evaluation of the potent cytotoxic anti-microtubule agent N-(4-methoxyphenyl)-N,2,6-trimethyl-6,7-dihydro-5H-cyclopenta[d]pyrimidin-4-aminium chloride and its analogues as antitumor agents” (J Med Chem, 2013).
Active and inactive are the calls of the source. No cut-off for these calls is given here.

What was measured:
IGROV-1 = test: Cytotoxicity against human IGROV1 cells assessed as growth inhibition after 48 hrs by SRB assay; assay type: functional; details: IGROV-1, 48 h
Hs-578T = test: Cytotoxicity against human Hs578T cells assessed as growth inhibition after 48 hrs by SRB assay; assay type: functional
CCRF-CEM = test: Cytotoxicity against human CCRF-CEM cells assessed as growth inhibition after 48 hrs by SRB assay; assay type: functional
MDA-MB-231 [1] = test: Antitumor activity against human MDA-MB-231 cells xenografted in athymic nude mouse assessed as tumor growth inhibition at 75 mg/kg, ip qd administered on day 14 for 5 days followed by compound readministration on day 27 measured on day 31 relative to control; assay type: functional; details: route intraperitoneal
How it was run: (§1)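 Female athymic nude mice were implanted sc with an MDA-MB-231T tumour fragment, and tumours were staged to about 125 mg. Drug was given ip in 10% DMSO in saline/Tween 80, with courses starting day 14 and repeated from day 27. There were 8 animals per treated group and 16 controls. Read-outs were body weight, deaths, median tumour mass as T/C, days to a predetermined size as T-C/C, and net log cell kill.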

Mus musculus [2] = test: Toxicity in athymic nude mouse xenografted in human MDA-MB-231 cells assessed as body weight loss at 75 mg/kg, ip qd administered every other day started on day 14 for 5 days followed by compound readministration on day 27 (reference value: 6.7%); assay type: organism-based; design: dose 75 mg/kg, route intraperitoneal; details: in vivo, 120 h
UO-31 = test: Cytotoxicity against human UO31 cells assessed as growth inhibition after 48 hrs by SRB assay; assay type: functional; details: UO-31, 48 h
Mus musculus [3] = test: Toxicity in athymic nude mouse xenografted in human MDA-MB-231 cells assessed as mortality at 50 mg/kg, ip bid administered every other day started on day 14 followed by compound readministration every other day started on day 27; assay type: organism-based; design: dose 50 mg/kg, route intraperitoneal; details: in vivo; how it was run: as §1
U-251 = test: Cytotoxicity against human U251 cells assessed as growth inhibition after 48 hrs by SRB assay; assay type: functional; details: U-251, 48 h
SK-OV-3 = test: Cytotoxicity against human SKOV3 cells assessed as growth inhibition after 48 hrs by SRB assay; assay type: functional; details: SK-OV-3, 48 h
SK-MEL-28 = test: Cytotoxicity against human SK-MEL-28 cells assessed as growth inhibition after 48 hrs by SRB assay; assay type: functional; details: SK-MEL-28, 48 h
HCT-116 = test: Cytotoxicity against human HCT116 cells assessed as growth inhibition after 48 hrs by SRB assay; assay type: functional; details: HCT-116, 48 h
Tubulin (Sus scrofa) = Tubulin (Sus scrofa) (UniProt P02554+P02550); test: Displacement of [3H]-colchicine from pig brain tubulin at 5 uM after 10 mins by scintillation counting analysis relative to control
Chain of Tubulin (Sus scrofa) (P02550 whole entry, looked up): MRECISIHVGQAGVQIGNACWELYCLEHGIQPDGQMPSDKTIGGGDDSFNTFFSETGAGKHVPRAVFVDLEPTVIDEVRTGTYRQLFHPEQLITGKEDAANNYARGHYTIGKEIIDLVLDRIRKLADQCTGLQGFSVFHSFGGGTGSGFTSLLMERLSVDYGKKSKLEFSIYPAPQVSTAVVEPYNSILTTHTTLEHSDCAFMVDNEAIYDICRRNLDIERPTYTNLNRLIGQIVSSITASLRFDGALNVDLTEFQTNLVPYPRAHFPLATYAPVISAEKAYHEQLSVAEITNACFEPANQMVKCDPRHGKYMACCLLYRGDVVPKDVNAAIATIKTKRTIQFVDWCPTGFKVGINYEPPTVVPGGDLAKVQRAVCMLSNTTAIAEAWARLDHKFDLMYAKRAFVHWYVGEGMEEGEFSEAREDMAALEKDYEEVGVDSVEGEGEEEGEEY
Chain of Tubulin (Sus scrofa) (P02554 whole entry, looked up): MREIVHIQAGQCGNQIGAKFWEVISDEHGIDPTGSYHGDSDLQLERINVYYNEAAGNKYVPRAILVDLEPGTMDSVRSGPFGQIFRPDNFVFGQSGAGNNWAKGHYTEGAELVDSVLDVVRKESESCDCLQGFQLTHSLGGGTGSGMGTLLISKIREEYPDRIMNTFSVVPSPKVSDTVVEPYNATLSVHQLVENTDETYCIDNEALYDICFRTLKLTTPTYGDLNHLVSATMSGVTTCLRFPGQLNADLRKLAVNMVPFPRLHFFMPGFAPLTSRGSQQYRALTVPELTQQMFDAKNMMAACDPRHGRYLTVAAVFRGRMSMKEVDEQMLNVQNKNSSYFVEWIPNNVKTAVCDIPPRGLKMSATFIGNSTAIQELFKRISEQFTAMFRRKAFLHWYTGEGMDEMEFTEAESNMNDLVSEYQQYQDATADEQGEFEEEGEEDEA

MDA-MB-231 [4] = test: Antitumor activity against human MDA-MB-231 cells xenografted in athymic nude mouse assessed as tumor free state at 75 mg/kg, ip qd administered on day 14 for 5 days followed by compound readministration on day 27 measured on day 41; assay type: functional, organism-based; design: dose 75 mg/kg
How it was run: (§2)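 Female athymic nude mice carried sc MDA-MB-231T tumor fragments staged to about 125 mg. Compound was given ip as a solution in 10% DMSO in saline/Tween 80, with courses beginning day 14 and repeated from day 27. Groups had 8 animals, with 16 vehicle controls. Animals were scored as tumor-free on day 41.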

KM12 = test: Cytotoxicity against human KM12 cells assessed as growth inhibition after 48 hrs by SRB assay; assay type: functional; details: KM12, 48 h
SN12C = test: Cytotoxicity against human SN12C cells assessed as growth inhibition after 48 hrs by SRB assay; assay type: functional
OVCAR-5 = test: Cytotoxicity against human OVCAR5 cells assessed as growth inhibition after 48 hrs by SRB assay; assay type: functional; details: OVCAR-5, 48 h
MDA-MB-435 [5] = test: Cytotoxicity against human MDA-MB-435 cells assessed as growth inhibition after 48 hrs by SRB assay; assay type: functional, cell-based; details: MDA-MB-435, 48 h
MDA-MB-231 [6] = test: Antitumor activity against human MDA-MB-231 cells xenografted in athymic nude mouse assessed as delay in tumor growth at 50 mg/kg, ip qd administered on day 14 for 5 days followed by compound readministration on day 27 measured on day 31 relative to control; assay type: functional; details: route intraperitoneal; how it was run: as §1
SNB-75 = test: Cytotoxicity against human SNB75 cells assessed as growth inhibition after 48 hrs by SRB assay; assay type: functional; details: SNB-75, 48 h
MDA-MB-231 [7] = test: Antitumor activity against human MDA-MB-231 cells xenografted in athymic nude mouse assessed as net tumor log cell kill at 75 mg/kg, ip qd administered on day 14 for 5 days followed by compound readministration on day 27; assay type: functional; details: route intraperitoneal; how it was run: as §1
A549 = test: Cytotoxicity against human A549 cells assessed as growth inhibition after 48 hrs by SRB assay; assay type: functional; details: A549, 48 h
MDA-MB-231 [8] = test: Antitumor activity against human MDA-MB-231 cells xenografted in athymic nude mouse assessed as tumor growth inhibition at 75 mg/kg, ip qd administered every other day started on day 14 for 5 days followed by compound readministration on day 27 measured on day 31 relative to control; assay type: functional; details: route intraperitoneal; how it was run: as §1
MDA-MB-435 [9] = test: Cell cycle arrest in human MDA-MB-435 cells assessed as […] at 25 nM after 24 hrs by FACS flow cytometric analysis; assay type: functional, cell-based
How it was run: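 MDA-MB-435 cells plated and allowed to adhere 24 h, then exposed to drug for 24 h. Cells harvested, stained with Krishan's reagent, and DNA content analysed by flow cytometry.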

MDA-MB-231 [10] = test: Antitumor activity against human MDA-MB-231 cells xenografted in athymic nude mouse assessed as tumor free state at 50 mg/kg, ip qd administered on day 14 for 5 days followed by compound readministration on day 27 measured on day 41; assay type: functional, organism-based; design: dose 50 mg/kg; how it was run: as §2
HCC 2998 = test: Cytotoxicity against human HCC2998 cells assessed as growth inhibition after 48 hrs by SRB assay; assay type: functional; details: HCC 2998, 48 h
HeLa = test: Antiproliferative activity against human HeLa cells after 48 hrs by SRB assay; assay type: functional, cell-based
How it was run: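 Isogenic pairs: parental SK-OV-3 alongside its Pgp-overexpressing subline MDR-M6-6, and parental HeLa alongside βIII-tubulin-transfected HeLa. Antiproliferative IC50 measured by sulforhodamine B assay, averaged from at least three independent experiments ± SD. Relative resistance is the transduced-line IC50 divided by the parental-line IC50.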

BT-549 = test: Cytotoxicity against human BT549 cells assessed as growth inhibition after 48 hrs by SRB assay; assay type: functional; details: BT-549, 48 h
Mus musculus [11] = test: Toxicity in athymic nude mouse xenografted in human MDA-MB-231 cells assessed as mortality at 50 mg/kg, ip qd administered on day 14 for 5 days followed by compound readministration on day 27; assay type: organism-based; design: dose 50 mg/kg, route intraperitoneal; details: in vivo, 120 h; how it was run: as §1
MDA-MB-231 [12] = test: Antitumor activity against human MDA-MB-231 cells xenografted in athymic nude mouse assessed as tumor free state at 75 mg/kg, ip qd administered every other day started on day 14 for 5 days followed by compound readministration on day 27 measured on day 41; assay type: functional, organism-based; design: dose 75 mg/kg; how it was run: as §2
NCI-H522 = test: Cytotoxicity against human NCI-H522 cells assessed as growth inhibition after 48 hrs by SRB assay; assay type: functional; details: NCI-H522, 48 h
Mus musculus [13] = test: Toxicity in athymic nude mouse xenografted in human MDA-MB-231 cells assessed as body weight loss at 50 mg/kg, ip qd administered on day 14 for 5 days followed by compound readministration on day 27 (reference value: 6.7%); assay type: organism-based; design: dose 50 mg/kg, route intraperitoneal; details: in vivo, 120 h

Compound | GI50 (IGROV-1) [nM] | GI50 (Hs-578T) [nM] | GI50 (CCRF-CEM) [nM] | GI50 (UO-31) [nM] | GI50 (U-251) [nM] | GI50 (SK-OV-3) [nM] | GI50 (SK-MEL-28) [nM] | GI50 (HCT-116) [nM] | GI50 (KM12) [nM] | GI50 (SN12C) [nM] | GI50 (OVCAR-5) [nM] | GI50 (SNB-75) [nM] | GI50 (A549) [nM] | Activity (MDA-MB-435 [9]) | GI50 (HCC 2998) [nM] | GI50 (BT-549) [nM] | GI50 (NCI-H522) [nM] | other results
COc1ccc(N(C)c2nc(C)nc3c2CCC3)cc1.Cl | 12.8 | < 10 | < 10 | 46.1 | < 10 | 14.6 | < 10 | < 10 | < 10 | 33 | 36.4 | < 10 | 15 | Active | 16.4 | 21.8 | < 10 | T/C (MDA-MB-231 [1]): 17%; %max (Mus musculus [2]): 9%; Activity (Mus musculus [3]): Non-toxic; inhibition (Tubulin (Sus scrofa)): 92%; Activity (MDA-MB-231 [4]): Active; IC50 (MDA-MB-435 [5]): 7 nM; Activity (MDA-MB-231 [6]): 27%; LCK (MDA-MB-231 [7]): -1.1; T/C (MDA-MB-231 [8]): 19%; Activity (MDA-MB-231 [10]): Active; IC50 (HeLa): 9.3 nM; Activity (Mus musculus [11]): Non-toxic; Activity (MDA-MB-231 [12]): Active; %max (Mus musculus [13]): 7.7%
COc1ccc(N(C)c2nc(C)nc3c2CC(C)C3)cc1.Cl (racemic) | 11 | < 10 | 16.3 | 13.4 | 12.5 | 27.5 | < 10 | 15.1 | < 10 | 31.8 | 38.5 | < 10 | 24.4 | Active | 24 | 21.9 | < 10 | inhibition (INH) (Tubulin (Sus scrofa)): 84%
